# Experimental data taken from the RNAGym collection of RNA variant scans (doi:10.1101/gad.245936.114).
# Variants at the floor of the assay were thinned out.
# B1: tRNA (parent)
# chain: CUCUCGGUAGCCAAGUUGGUUUAAGGCGCAAGACUUUAAUUUAUCACUACGAAAUCUUGAGAUCGGGCGUUCGACUCGCCCCCGGGAGAUUUUUUCCUCGAGCAA
# Variants of: B1
# Assay: nonsense suppression (GFP-seq) (ratio to wild type); higher = more function; SUP4oc tRNA, yeast GFP reporter sort-seq
# In short: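 Each variant's nonsense suppression (GFPSEQ) is a cell-share-weighted bin median GFP/RFP relative to the unmutated parent tRNA. Yeast with genome-integrated tRNA variants from a ~3% random-mutation library, a galactose-driven GFP ochre reporter and RFP were grown in raffinose/galactose medium with 80 mg/L adenine, then sorted into GFP/RFP bins for Illumina sequencing. Variants needed ≥100 reads and ≥30 cells.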
row,Variant,nonsense suppression
1,CUCUCGGUAGCCAGGUUGGUUUAAGGCGCAAGACUUUAAUUUAUCACUACGAAAUCCAGAGAUCGGGCGUUCGACUCGCCCCCGGGAGAUUUUUUCCUCGAGCAA,≤ 0.026
2,CUCUCGGUAGCCAUGUUGGUUUACGGCGCAAGACUUUAAUUUAUCACUACGAAAUCUUGAGAUCGGGCGUUCGACUCGCCCCCGGGAGAUUUUUUCCUCGAGCAA,0.0284
3,CUCUCGGUAGCCAGGUUGGUUUAAGGCGCAAGACUUUAAUUUAUCACUACGAAAUCUUGAGAUCGGGCGUUCGACUCGCCCCCGGUAGAUUUUUUCCUCGAGCAA,≤ 0.026
4,CUCUCGGUAGCCAUGUUGGUUUAUGUCGGAAGACUUUAAUUUAUCACUACGAAAUCUUGAGAUCGGGCGUUCGACUCGCCCCCGGGAGAUUUUUUCCUCGAGCAA,≤ 0.026
5,CUCUCGGUAGCCAGGUUGGUUUAAGGCGCAAGACUUUAAUUUAUCACUACGAAGUCUUGAGAUCGGGCGUUCGACUCGCCCCCGGGAGAUUUUUUCCUCGAGCAA,≤ 0.026
6,CUCUCGGUAGCCAUGUUGGUUUGAGGCGCAAGACUUUAAUUUAUCACUACGAAAUCUUGAGUUCGGGCGUUCGACUCGCCCCCAGGAGAUUUUUUCCUCGAGCAA,≤ 0.026
7,CUCUCGGUAGCCAGGUUGUUUUGAGGCGCGAGACUUUAAUUUAUCACUACGAAAUCUUGAGAUCGGGCGUUCGAUUCGCCCUCGGGAGAUUUUUUCCUCGAGCAA,≤ 0.026
8,CUCUCGGUAGCCAUGUUGGUUUAAGGCGCAAGACUUUAAUUUAUCACUACGAAAUCUUGCGAUCGAACGUUCGACUCGCCCCCGGGAGAUUUUUUCCUCGAGCAA,≤ 0.026
9,CUCUCGGUAGCCACGUUGGUUUAAGGCGCAAGACUUUAAUUUAUCACUACGAAAUCUUGAGAUCAGGCGUUCGACUCGCCCCCGGGAGAUUUUUUCCUCGAGCAA,≤ 0.026
10,CUCUCGGUAGCCAGGUUGGUUUAAGACGCAAGACUUUAAUUUAUCACUACGAAAUCUUGAGAUCGCGCGUUCGACUCGCCCCCGGGAGAUUUUUUCCUCGAGCAA,≤ 0.026
11,CUCUCGGUAGCCAGGUUGCUUUAAGGCGAAAGACUUUAAUUUAUCACUACGAAAUAUUGAGAUCGGGCGUUCGACUCGCCCCCGGGACAUUUUUUCCUCGAGCAA,≤ 0.026
12,CUCUCGGUAGCCAUGUUGGUUUAAGGCGCAAGACUUUAAUUUAUCACUACGAACUCUUGAGAUCGGGAGUUCCACUCGCCCCCAGGAGAUUUUUUCCUCGAGCAA,0.202
13,CUCUCGGUAGCCACGUUGGUUUAAGGCGCAAGACUUUAAUUUAUCACUACGAAAUCUUCAGAUCGGGCGUUCGACUCGCCCCCGAGAGAUUUUUUCCUCGAGCAA,≤ 0.026
14,CUCUCGGUAGCCACGUUGGUUUAAGGCGCAAGACUUUAAUUUAUCACUACGAAAUCUUGAGAUCGGGUGUUCGACUCGCCCCCGGGAAAUUUUUUCCUCGAGCAA,≤ 0.026
15,CUCUCGGUAGCCACGUUGGUUUAAGGCGCAAGACUUUAAUUUAUCACUACGAAAUCUUGAGAGCGGGCGUUCGACUCGCCCCCGGGCGAUUUUUUCCUCGAGCAA,≤ 0.026
16,CUCUCGGUAGCCACGUUGGUUUAAGGCGCAAGACUUUAAUUUAUCACUACGAAAUCUUAAGAUCGGGCGGUCGACUCGCCCCCGGGAGAUUUUUUCCUCGAGCAA,≤ 0.026
17,CUCUCGGUAGCCAUGUUUGUUUUAGGGGCAAGACUUUAAUUUAUCACUACGAAAUCUUGAGAUCGGGCGUUCGACUCGCCCCCGGGAGAUUUUUUCCUCGAGCAA,≤ 0.026
18,CUCUCGGUAGCCAUGUUGGUUUAAUGCGCCAGACUUUAAUUUAUCACUACGAAAUCUUGAGAUCCGGCGUUCGACUCGCCCCCGGGAGAUUUUUUCCUCGAGCAA,≤ 0.026
19,CUCUCGGUAGCCACGUUGGUUUAAGGCGCAAGACUUUAAUUUAUCACUACGAAAUCUUGAGAUCGGGCGUACGACUCGCCCCCGGGAGAUUUUUUCCUCGAGCAA,≤ 0.026
20,CUCUCGGUAGCCACGCUGAUUUUAGGCGUGAGACUUUAAUUUAUCACUACGAAAUCUUGAGAUCGGGCGUUGGACUCGCCCACGGGAGAUUUUUUCCUCGAGCAA,≤ 0.026
21,CUCUCGGUAGCCACGUUGGUUUAAGGCGCAAGACUUUAAUUUAUCACUACGAAAUCUUGAGAUCCGGCGUUCGACUCGCGCCCGGGCGAUUUUUUCCUCGAGCAA,≤ 0.026
22,CUCUCGGUAGCCACGUUGGUGUCAGGCGCAAGACUUUAAUUUAUCACUACGAAAUCUUGAGAUCGGGCAAUCGACUCGCCCCCGGGAGAUUUUUUCCUCGAGCAA,≤ 0.026
23,CUCUCGGUAGCCAGGUUGGUUUAAGGCGUAAGACUUUAAUUUAUCACUACGAAAUCUUGAGAUCGGGCGUUCGACUCGCCCCCGGGAGAUUUUUUCCUCGAGCAA,0.0832
24,CUCUCGGUAGCCAGGUUGGUUUAAGGCGCAGGACUUUAAUUUAUCACUACGAAAUCUUGAGAUCGGGCGUUCGACUCGCCCCCGGGAGAUUUUUUCCUCGAGCAA,0.0611
25,CUCUCGGUAGCCAGGUAGGUUUAAGGCGCAAGACUUUAAUUUAUCACUACGAAAUCUUUAGAUCGGGCGUUCGACUCGCCCCCGGGAGAUUUUUUCCUCGAGCAA,≤ 0.026
26,CUCUCGGUAGCCAGGUUGGUUUAAGGCGCCAGACUUUAAUUUAUCACUACGAAAUCUUGACAUCGGGCGUUCGUCUCGCCCCCGGGAGAUUUUUUCCUCGAGCAA,≤ 0.026
27,CUCUCGGUAGCCAUGUUGGUUUAAGGCGCAACACUUUAAUUUAUCACUACGAAAUCUUGAGAUCGGGCGUUCGACUCGCCCCCGGGAUAUUUUUUCCUCGAGCAA,≤ 0.026
